Assay results published in ChEMBL document CHEMBL1671716, “Antimicrobial susceptibility patterns for recent clinical isolates of anaerobic bacteria in South Korea” (2010).
In brackets after ≈: the same amount, converted by molar mass.

How the values were obtained:
Bacteroides caccae [1] = assay: Antimicrobial activity against Bacteroides caccae after 48 hrs by agar dilution method; format: functional
In short: (§1)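 MICs on clinical anaerobe isolates by the CLSI agar dilution method. Inoculum of 10^5 CFU applied with a Steers replicator. Plates incubated 48 h at 37°C in an anaerobic chamber.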

Phocaeicola vulgatus = assay: Antimicrobial activity against Bacteroides vulgatus after 48 hrs by agar dilution method; format: functional; in short: as §1
Bacteroides fragilis = assay: Antimicrobial activity against Bacteroides fragilis assessed as percent susceptible isolates after 48 hrs by agar dilution method; format: functional
[2] = test system: Bacteroides thetaiotaomicron; assay: Antimicrobial activity against Bacteroides thetaiotaomicron assessed as percent resistant isolates after 48 hrs by agar dilution method in presence of 4 ug/ml beta-lactamase inhibitor Tazobactam; format: functional
In short: (§2)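 CLSI agar dilution on recent Korean clinical anaerobe isolates. Inoculum 10^5 CFU per spot by replicator. Plates incubated in an anaerobic chamber at 37°C for 48 h. For piperacillin plus tazobactam, tazobactam was held constant at 4 μg/ml. Resistance and susceptibility rates derived from MICs.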

Bacteroides caccae [3] = assay: Antimicrobial activity against Bacteroides caccae assessed as percent susceptible isolates after 48 hrs by agar dilution method; format: functional
[4] = test system: Parabacteroides distasonis; assay: Antimicrobial activity against Bacteroides distasonis assessed as percent susceptible isolates after 48 hrs by agar dilution method in presence of 4 ug/ml beta-lactamase inhibitor Tazobactam; format: functional
[5] = test system: Parabacteroides distasonis; assay: Antimicrobial activity against Bacteroides distasonis assessed as percent resistant isolates after 48 hrs by agar dilution method; format: functional; in short: as §2
Bacteroides ovatus = assay: Antimicrobial activity against Bacteroides ovatus assessed as percent susceptible isolates after 48 hrs by agar dilution method; format: functional
Prevotella intermedia [6] = assay: Antimicrobial activity against Prevotella intermedia after 48 hrs by agar dilution method; format: functional
In short: (§3)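 CLSI agar dilution (M11-A7); inoculum 10^5 CFU applied by replicator; plates incubated anaerobically 48 h at 37°C. For piperacillin-tazobactam, tazobactam held constant at 4 μg/ml.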

Prevotella buccae [7] = assay: Antimicrobial activity against Prevotella buccae after 48 hrs by agar dilution method; format: functional; settings: Segatella buccae; in short: as §3
Prevotella buccae [8] = assay: Antimicrobial activity against Prevotella buccae after 48 hrs by agar dilution method in presence of 4 ug/ml beta-lactamase inhibitor Tazobactam; format: functional; settings: Segatella buccae; in short: as §3
Prevotella intermedia [9] = assay: Antimicrobial activity against Prevotella intermedia assessed as percent resistant isolates after 48 hrs by agar dilution method in presence of 4 ug/ml beta-lactamase inhibitor Tazobactam; format: functional; in short: as §2
Prevotella bivia = assay: Antimicrobial activity against Prevotella bivia assessed as percent susceptible isolates after 48 hrs by agar dilution method; format: functional; in short: as §3
Prevotella buccae [10] = assay: Antimicrobial activity against Prevotella buccae assessed as percent susceptible isolates after 48 hrs by agar dilution method in presence of 4 ug/ml beta-lactamase inhibitor Tazobactam; format: functional, Segatella buccae; in short: as §3
Hoylesella oralis = assay: Antimicrobial activity against Prevotella oralis assessed as percent resistant isolates after 48 hrs by agar dilution method; format: functional; in short: as §2
[11] = test system: Porphyromonas asaccharolytica; assay: Antimicrobial activity against Porphyromonas asaccharolytica after 48 hrs by agar dilution method; format: functional; in short: as §3
Fusobacterium varium = assay: Antimicrobial activity against Fusobacterium varium after 48 hrs by agar dilution method in presence of 4 ug/ml beta-lactamase inhibitor Tazobactam; format: functional; in short: as §3
Fusobacterium necrogenes = assay: Antimicrobial activity against Fusobacterium necrogenes after 48 hrs by agar dilution method; format: functional; in short: as §3
Fusobacterium mortiferum = assay: Antimicrobial activity against Fusobacterium mortiferum after 48 hrs by agar dilution method; format: functional; in short: as §3
Parvimonas micra [12] = assay: Antimicrobial activity against Peptostreptococcus micros after 48 hrs by agar dilution method; format: functional; in short: as §3
Parvimonas micra [13] = assay: Antimicrobial activity against Peptostreptococcus micros after 48 hrs by agar dilution method in presence of 4 ug/ml beta-lactamase inhibitor Tazobactam; format: functional; in short: as §3
Anaerococcus prevotii [14] = assay: Antimicrobial activity against Anaerococcus prevotii after 48 hrs by agar dilution method; format: functional; in short: as §1
Anaerococcus prevotii [15] = assay: Antimicrobial activity against Anaerococcus prevotii after 48 hrs by agar dilution method in presence of 4 ug/ml beta-lactamase inhibitor Tazobactam; format: functional
In short: (§4)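 MICs by CLSI agar dilution for piperacillin combined with tazobactam, with tazobactam held constant at 4 μg/ml. Clinical anaerobe isolates inoculated at 10^5 CFU by Steers replicator. Plates kept in an anaerobic chamber at 37°C for 48 h.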

Anaerococcus prevotii [16] = assay: Antimicrobial activity against Anaerococcus prevotii assessed as percent susceptible isolates after 48 hrs by agar dilution method; format: functional
Anaerococcus prevotii [17] = assay: Antimicrobial activity against Anaerococcus prevotii assessed as percent susceptible isolates after 48 hrs by agar dilution method in presence of 4 ug/ml beta-lactamase inhibitor Tazobactam; format: functional
[18] = test system: Peptoniphilus asaccharolyticus; assay: Antimicrobial activity against Peptoniphilus asaccharolyticus after 48 hrs by agar dilution method; format: functional; in short: as §3
[19] = test system: Peptoniphilus asaccharolyticus; assay: Antimicrobial activity against Peptoniphilus asaccharolyticus assessed as percent susceptible isolates after 48 hrs by agar dilution method; format: functional; in short: as §3
[20] = test system: Peptoniphilus asaccharolyticus; assay: Antimicrobial activity against Peptoniphilus asaccharolyticus assessed as percent resistant isolates after 48 hrs by agar dilution method; format: functional; in short: as §2
Finegoldia magna = assay: Antimicrobial activity against Finegoldia magna after 48 hrs by agar dilution method in presence of 4 ug/ml beta-lactamase inhibitor Tazobactam; format: functional; in short: as §3
Clostridioides difficile = assay: Antimicrobial activity against Clostridium difficile after 48 hrs by agar dilution method in presence of 4 ug/ml beta-lactamase inhibitor Tazobactam; format: functional; in short: as §3
Schaalia odontolytica [21] = assay: Antimicrobial activity against Actinomyces odontolyticus assessed as percent susceptible isolates after 48 hrs by agar dilution method; format: functional
Schaalia odontolytica [22] = assay: Antimicrobial activity against Actinomyces odontolyticus assessed as percent resistant isolates after 48 hrs by agar dilution method; format: functional; in short: as §2
Schaalia meyeri = assay: Antimicrobial activity against Actinomyces meyeri assessed as percent susceptible isolates after 48 hrs by agar dilution method; format: functional
Actinomyces naeslundii [23] = assay: Antimicrobial activity against Actinomyces naeslundii after 48 hrs by agar dilution method in presence of 4 ug/ml beta-lactamase inhibitor Tazobactam; format: functional; in short: as §4
Actinomyces naeslundii [24] = assay: Antimicrobial activity against Actinomyces naeslundii assessed as percent susceptible isolates after 48 hrs by agar dilution method; format: functional
[25] = test system: Bifidobacterium adolescentis; assay: Antimicrobial activity against Bifidobacterium adolescentis after 48 hrs by agar dilution method in presence of 4 ug/ml beta-lactamase inhibitor Tazobactam; format: functional; in short: as §4
[26] = test system: Bifidobacterium adolescentis; assay: Antimicrobial activity against Bifidobacterium adolescentis assessed as percent susceptible isolates after 48 hrs by agar dilution method; format: functional
Bifidobacterium sp. [27] = assay: Antimicrobial activity against Bifidobacterium sp. after 48 hrs by agar dilution method; format: functional; in short: as §1
Bifidobacterium sp. [28] = assay: Antimicrobial activity against Bifidobacterium sp. assessed as percent susceptible isolates after 48 hrs by agar dilution method; format: functional; in short: as §3
Bifidobacterium sp. [29] = assay: Antimicrobial activity against Bifidobacterium sp. assessed as percent resistant isolates after 48 hrs by agar dilution method; format: functional; in short: as §2
Eggerthella lenta [30] = assay: Antimicrobial activity against Eubacterium lentum after 48 hrs by agar dilution method; format: functional; in short: as §3
Eggerthella lenta [31] = assay: Antimicrobial activity against Eubacterium lentum assessed as percent susceptible isolates after 48 hrs by agar dilution method; format: functional; in short: as §3

For `CCN1CCN(C(=O)N[C@@H](C(=O)N[C@@H]2C(=O)N3[C@@H]2SC(C)(C)[C@@H]3C(=O)O)c2ccccc2)C(=O)C1=O` [PIPERACILLIN], the MIC50 (Bacteroides caccae [1]) was 128 µg/mL (≈ 247 µM), the MIC90 (Bacteroides caccae [1]) was over 256 µg/mL and the MIC50 (Phocaeicola vulgatus) was 128 µg/mL (≈ 247 µM). The MIC90 (Phocaeicola vulgatus) was over 256 µg/mL, the Activity (Bacteroides fragilis) was 67% and the Activity [2] was 7%. For the same molecule, the Activity (Bacteroides caccae [3]) was 42%, the Activity [4] was 89% and the Activity [5] was 51%. For the same molecule, the Activity (Bacteroides ovatus) was 42%, the MIC50 (Prevotella intermedia [6]) was 8 µg/mL (≈ 15.5 µM) and the MIC90 (Prevotella intermedia [6]) was 16 µg/mL (≈ 30.9 µM). The MIC50 (Prevotella buccae [7]) was 16 µg/mL (≈ 30.9 µM), the MIC90 (Prevotella buccae [7]) was 128 µg/mL (≈ 247 µM) and the MIC50 (Prevotella buccae [8]) was at most 0.03 µg/mL. For the same molecule, the MIC90 (Prevotella buccae [8]) was 4 µg/mL, the Activity (Prevotella intermedia [9]) was 0% and the Activity (Prevotella bivia) was 78%. The Activity (Prevotella buccae [10]) was 100%, the Activity (Hoylesella oralis) was 11% and the MIC [11] was 0.06 µg/mL (≈ 0.116 µM). It also gave an MIC (Fusobacterium varium) of 0.03 µg/mL, an MIC (Fusobacterium necrogenes) of 0.06 µg/mL (≈ 0.116 µM) and an MIC (Fusobacterium mortiferum) of 0.06 µg/mL (≈ 0.116 µM). For the same molecule, the MIC50 (Parvimonas micra [12]) was 0.25 µg/mL (≈ 0.483 µM), the MIC90 (Parvimonas micra [12]) was 16 µg/mL (≈ 30.9 µM) and the MIC50 (Parvimonas micra [13]) was 0.25 µg/mL. It also gave an MIC90 (Parvimonas micra [13]) of 16 µg/mL, an MIC50 (Anaerococcus prevotii [14]) of 0.125 µg/mL (≈ 0.242 µM) and an MIC90 (Anaerococcus prevotii [14]) of 0.25 µg/mL (≈ 0.483 µM). It also gave an MIC50 (Anaerococcus prevotii [15]) of 0.125 µg/mL, an MIC90 (Anaerococcus prevotii [15]) of 0.125 µg/mL and an Activity (Anaerococcus prevotii [16]) of 100%. It also gave an Activity (Anaerococcus prevotii [17]) of 100%, an MIC50 [18] of at most 0.06 µg/mL and an MIC90 [18] of at most 0.06 µg/mL. The Activity [19] was 100%, the Activity [20] was 0% and the MIC50 (Finegoldia magna) was 0.06 µg/mL. For the same molecule, the MIC90 (Finegoldia magna) was 0.125 µg/mL, the MIC50 (Clostridioides difficile) was 4 µg/mL and the MIC90 (Clostridioides difficile) was 8 µg/mL. For the same molecule, the Activity (Schaalia odontolytica [21]) was 92%, the Activity (Schaalia odontolytica [22]) was 0% and the Activity (Schaalia meyeri) was 92%. The MIC50 (Actinomyces naeslundii [23]) was 0.5 µg/mL, the MIC90 (Actinomyces naeslundii [23]) was 8 µg/mL and the Activity (Actinomyces naeslundii [24]) was 92%. The MIC50 [25] was 0.5 µg/mL, the MIC90 [25] was 8 µg/mL and the Activity [26] was 92%. The MIC50 (Bifidobacterium sp. [27]) was 1 µg/mL (≈ 1.93 µM), the MIC90 (Bifidobacterium sp. [27]) was 8 µg/mL (≈ 15.5 µM) and the Activity (Bifidobacterium sp. [28]) was 92%. The Activity (Bifidobacterium sp. [29]) was 0%, the MIC50 (Eggerthella lenta [30]) was 1 µg/mL (≈ 1.93 µM) and the MIC90 (Eggerthella lenta [30]) was 8 µg/mL (≈ 15.5 µM). It also gave an Activity (Eggerthella lenta [31]) of 92%.
